This series deals with Chinese Hamster Ovary (CHO) cells. The experiment in a line: Cytotoxicity, MTT assay in CHO cells. The series is classed as cell-based. The following applies: 5 μM, 48 hours. The essentials:
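CHO cells seeded in 96-well plates, test compound added at concentrations up to 20 μM, then 48 h at 37°C, 5% CO2, humidified (cells adhere during incubation). MTT (50 μg/well) added for 6 h. Formazan dissolved in acidified isopropanol (90% isopropanol:10% Triton X-100:0.4% HCl), OD read at 550 nm as relative viability. Mean ± standard error, ≥3 experiments.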

As to Melittin, the “cell viability (positive control)” value was “complete loss of cell viability”.

These data come from article PMC3995353 (Biopolymers, 2014).
